An excerpt weighted towards active compounds, which were near 2.2% of everything screened.
PglD DTNB – C. jejuni PglD acetyltransferase inhibitors, primary screen, biochemical, DTNB colorimetric, single point | UDP-N-acetylbacillosamine N-acetyltransferase PglD (Campylobacter jejuni) | purified PglD enzyme, DTNB colorimetric CoA detection | inhibition, % at 12.5 µM | 360,000 tested, 0.098% active | AID 602405, 2012; in the data active = inhibition above about 16%, passing the limit was not always enough
Ecoli rRNA inh – reduced GFP signal of wild-type E. coli, primary screen, bacterial rRNA inhibitor project, GFP/RFP fluorescence, OD600, single point; E. coli WT GFP vs humanized-ribosome RFP mutants, 24 h; hits give low values; DMSO median 0, no signal -100; GFP signal change (wild-type ribosome), % (no concentration beside the values); 350,000 tested, 1.6% active; AID 720706, 2013;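 active = significant combined selectivity score with lowered wild-type GFP, culture density cut under 30%, mutant RFP and density less affected; inactive = any of these conditions unmet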
Cneo AK release – Cryptococcus neoformans cell lysis inducers, primary screen, AK release luminescence, single concentration; AID 651654, 2012; 360,000 tested, 0.2% active; lysis activity, % at 15 µM; C. neoformans lysis, adenylate kinase release luminescence, 4 h; normalised: neutral wells 0, clomiphene wells 100;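 active = mean lysis activity across replicates of at least 80%, whatever share of replicates individually reach that level; inactive = mean lysis activity below 80%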
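Assay system: C. neoformans cells. Amount: yeast cell density of 5 × 10^6 cells/mL. Technique: AK luminescence. Buffer or medium: YPD. Times: static 4 h at 37 °C with compound, 1 h detection. Dosing: single-point compound dose. Read-out: lysis from increased AK signal.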
Yeast superoxide – reduction of superoxide in aged yeast, primary screen, HTS; S. cerevisiae aged cells, superoxide DHE fluorescence; hits give low values; superoxide response (% of plate mean), % at 10 µM; 330,000 tested, 0.18% active; AID 2690, 2010;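 active = superoxide response under a set limit, about three screen SD below normal, cut at about 65% in these data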;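 note: yeast aged for seven days with compound at 30 °C before DHE staining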
Mot1-301 SUMO – yeast Mot1-301 growth rescue at high temperature, primary screen, SUMOylation pathway inhibitor project, S. cerevisiae, ATP luminescence, 38.5C | 320,000 tested, 1% active | S. cerevisiae Mot1-301 growth rescue; percent above DMSO median, 100 means doubled | growth rescue, % at 18.8 µM;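 active = every valid replicate shows activation above 250% relative to neutral control wells; inactive = the rest, any valid replicate at or below 250%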
Each line names hits and unclear results; the compound was inactive in the other large screens.

COc1ccc(-c2nc(Cn3c(SCc4ccc(C)cc4)nc4ccncc43)c(C)o2)cc1OC	Mot1-301 SUMO 460
Cc1ccc(S(=O)(=O)N(C)C[C@H]2Oc3c(NC(=O)c4cnccn4)cccc3C(=O)N([C@@H](C)CO)C[C@@H]2C)cc1	none (no result: Yeast superoxide, Mot1-301 SUMO)
Cc1cccc(NC(=O)CC2C(=O)NCCN2C(=O)Nc2ccc(Cl)cc2)c1 (stereo not given)	Ecoli rRNA inh -32
CCCNC(=O)N1CC(=O)N2[C@H](C1)[C@H](c1ccc(-c3ccc(C)cc3)cc1)[C@@H]2CO	none (no result: PglD DTNB, Cneo AK release, Yeast superoxide, Mot1-301 SUMO)
O=C(CSC(=S)N1CCCC1)c1cc(Br)cc(Br)c1O	Ecoli rRNA inh -30 (no result: PglD DTNB, Cneo AK release)
Cc1noc(C)c1NC(=O)Nc1ccc2c(c1)C(=O)N([C@@H](C)CO)C[C@@H](C)[C@@H](CN(C)S(C)(=O)=O)O2	none (no result: Yeast superoxide, Mot1-301 SUMO)
COc1cc2c(cc1OC)CN(C1CCCN(Cc3cc(Cl)ccc3O)C1)CC2 (stereo not given)	Ecoli rRNA inh -28
CC(Oc1ccccc1)C(=O)Nc1nnc(S(=O)(=O)Nc2ccccc2)s1 (stereo not given)	Ecoli rRNA inh -13
CC=Cc1ccc2n(c1=O)C[C@H]1[C@H](CO)[C@@H](C(=O)NCc3ccc4c(c3)OCO4)[C@@H]2N1C(=O)CC (mixture of isomers)	none (no result: Yeast superoxide, Mot1-301 SUMO)
CSc1ccc(NC(=O)Nc2cccn(Cc3ccccc3)c2=O)cc1	Ecoli rRNA inh -29.5 (no result: PglD DTNB, Cneo AK release)
COc1ccc(-c2cn(CC[C@@H]3CC[C@@H](NC(=O)Cc4ccccn4)[C@@H](CO)O3)nn2)cc1	none (no result: Yeast superoxide, Mot1-301 SUMO)
C/C(=N\OC(=O)c1c(-c2ccccc2Cl)noc1C)c1ccncc1	Ecoli rRNA inh -22.9 (no result: PglD DTNB, Cneo AK release)
O=C(COC(=O)c1ccccc1Nc1ccccc1)NCc1ccccc1	none (no result: Ecoli rRNA inh)
CC=Cc1ccc2n(c1=O)C[C@H]1[C@H](CO)[C@@H](C(=O)NCCC)[C@@H]2N1CC1CC1 (mixture of isomers)	none (no result: Yeast superoxide, Mot1-301 SUMO)
COc1cccc(NC(=O)N2C[C@H](O)COC[C@H]3O[C@@H](CC(=O)NCc4ccccc4F)CC[C@@H]32)c1	Cneo AK release 119 (no result: Yeast superoxide, Mot1-301 SUMO)
Cn1cnc(S(=O)(=O)N2CCN(c3ccccc3)CC2)c1	none
COc1ccc(N2C(=O)c3n[nH]c(C)c3C2c2ccc(F)cc2)cc1 (stereo not given)	Ecoli rRNA inh -32.4 (no result: PglD DTNB, Cneo AK release, Yeast superoxide, Mot1-301 SUMO)
CCC1CCCCN1CCNC(=O)CNS(=O)(=O)c1ccc2nc(C)sc2c1 (stereo not given)	Mot1-301 SUMO 315 (no result: Ecoli rRNA inh)
COc1cc(OC)c2c(c1)OC(=O)CC2c1ccc2c(c1)OCO2 (stereo not given)	Ecoli rRNA inh -28 (no result: Mot1-301 SUMO)
O=C1CSc2ccc(S(=O)(=O)NCc3ccc(Cl)cc3)cc2N1	Ecoli rRNA inh -29.9 (no result: PglD DTNB, Cneo AK release)
CC(=O)c1sc2nc(C)c3c(c2c1N)CCCC3	Ecoli rRNA inh -33
O=C(c1cc(=O)c2ccccc2o1)N1CCN(c2ccccc2F)CC1	none (no result: PglD DTNB, Cneo AK release)
O=C(C[N+]1(CC#Cc2ccccc2)CCOCC1)c1ccccc1	none (no result: PglD DTNB, Cneo AK release)
CCOC(=O)CN1C(=O)S/C(=C\c2ccc(-c3ccc(C(=O)O)c(Cl)c3)o2)C1=O	Ecoli rRNA inh -24
COc1cccc(-c2cnc3c(c2)C(=O)N([C@@H](C)CO)C[C@@H](C)[C@@H](CN(C)C(C)=O)O3)c1	none (no result: Yeast superoxide, Mot1-301 SUMO)
CC(C)CNC(=O)C1CCN(c2ccc(S(=O)(=O)N3CCOCC3)cc2)CC1	none (no result: PglD DTNB, Ecoli rRNA inh, Cneo AK release)
COc1cc(C(=O)Nc2ccc(S(=O)(=O)Nc3cnc4ccccc4n3)cc2)cc(OC)c1OC	none
COc1ccc2c3c(n(C)c2c1)[C@@H](CO)N(C)CC31CCN(S(C)(=O)=O)CC1	none (no result: PglD DTNB, Cneo AK release, Yeast superoxide, Mot1-301 SUMO)
Cc1ccccc1CSCCNC(=O)CCSc1ccccc1	Mot1-301 SUMO 322
Cc1ccc(NC(=S)/C(=C(\[O-])c2ccc(Cl)s2)[n+]2cccc(CO)c2)cc1C	none
Cc1oc2c(CN3CCOCC3)c(O)ccc2c(=O)c1-c1ccccc1	Ecoli rRNA inh -24.5
CCCNC(=O)Nc1ccc2c(c1)C(=O)N(C)C[C@@H](OC)[C@@H](C)CN(Cc1ccccc1)[C@@H](C)CO2	none (no result: PglD DTNB, Cneo AK release, Yeast superoxide, Mot1-301 SUMO)
O=C(O)c1ccc(NCc2cccnc2)c([N+](=O)[O-])c1	none
N#CCc1ccc(Oc2ncccn2)cc1	Mot1-301 SUMO 356

Screening results: PubChem, several laboratories
